Laboratory results taken from ChEMBL document CHEMBL4765231 (J Med Chem, 2016).
Converted amounts (≈) assume the structure as drawn. The source made the active and inactive calls. The rule behind the calls is not given here.

What was measured:
[1] = tested on: Oryctolagus cuniculus; test: (§1) Cardioprotective activity in New Zealand rabbit model of LAD coronary artery occlusion-induced ischemia-reperfusion injury assessed as inhibition of ST segment elevation intravenously administered with compound for 30 mins followed by induction of ischemia for 15 mins and subsequent reperfusion for 15 mins by electrocardiographic analysis; type: functional
[2] = molecular target: T1, Sodium channel protein type 4 subunit alpha (Homo sapiens, UniProt P35499); test: Inhibition of NaV1.4 (unknown origin) at 25 Hz frequency by whole cell manual patch clamp technique
T1 sequence (P35499 whole entry): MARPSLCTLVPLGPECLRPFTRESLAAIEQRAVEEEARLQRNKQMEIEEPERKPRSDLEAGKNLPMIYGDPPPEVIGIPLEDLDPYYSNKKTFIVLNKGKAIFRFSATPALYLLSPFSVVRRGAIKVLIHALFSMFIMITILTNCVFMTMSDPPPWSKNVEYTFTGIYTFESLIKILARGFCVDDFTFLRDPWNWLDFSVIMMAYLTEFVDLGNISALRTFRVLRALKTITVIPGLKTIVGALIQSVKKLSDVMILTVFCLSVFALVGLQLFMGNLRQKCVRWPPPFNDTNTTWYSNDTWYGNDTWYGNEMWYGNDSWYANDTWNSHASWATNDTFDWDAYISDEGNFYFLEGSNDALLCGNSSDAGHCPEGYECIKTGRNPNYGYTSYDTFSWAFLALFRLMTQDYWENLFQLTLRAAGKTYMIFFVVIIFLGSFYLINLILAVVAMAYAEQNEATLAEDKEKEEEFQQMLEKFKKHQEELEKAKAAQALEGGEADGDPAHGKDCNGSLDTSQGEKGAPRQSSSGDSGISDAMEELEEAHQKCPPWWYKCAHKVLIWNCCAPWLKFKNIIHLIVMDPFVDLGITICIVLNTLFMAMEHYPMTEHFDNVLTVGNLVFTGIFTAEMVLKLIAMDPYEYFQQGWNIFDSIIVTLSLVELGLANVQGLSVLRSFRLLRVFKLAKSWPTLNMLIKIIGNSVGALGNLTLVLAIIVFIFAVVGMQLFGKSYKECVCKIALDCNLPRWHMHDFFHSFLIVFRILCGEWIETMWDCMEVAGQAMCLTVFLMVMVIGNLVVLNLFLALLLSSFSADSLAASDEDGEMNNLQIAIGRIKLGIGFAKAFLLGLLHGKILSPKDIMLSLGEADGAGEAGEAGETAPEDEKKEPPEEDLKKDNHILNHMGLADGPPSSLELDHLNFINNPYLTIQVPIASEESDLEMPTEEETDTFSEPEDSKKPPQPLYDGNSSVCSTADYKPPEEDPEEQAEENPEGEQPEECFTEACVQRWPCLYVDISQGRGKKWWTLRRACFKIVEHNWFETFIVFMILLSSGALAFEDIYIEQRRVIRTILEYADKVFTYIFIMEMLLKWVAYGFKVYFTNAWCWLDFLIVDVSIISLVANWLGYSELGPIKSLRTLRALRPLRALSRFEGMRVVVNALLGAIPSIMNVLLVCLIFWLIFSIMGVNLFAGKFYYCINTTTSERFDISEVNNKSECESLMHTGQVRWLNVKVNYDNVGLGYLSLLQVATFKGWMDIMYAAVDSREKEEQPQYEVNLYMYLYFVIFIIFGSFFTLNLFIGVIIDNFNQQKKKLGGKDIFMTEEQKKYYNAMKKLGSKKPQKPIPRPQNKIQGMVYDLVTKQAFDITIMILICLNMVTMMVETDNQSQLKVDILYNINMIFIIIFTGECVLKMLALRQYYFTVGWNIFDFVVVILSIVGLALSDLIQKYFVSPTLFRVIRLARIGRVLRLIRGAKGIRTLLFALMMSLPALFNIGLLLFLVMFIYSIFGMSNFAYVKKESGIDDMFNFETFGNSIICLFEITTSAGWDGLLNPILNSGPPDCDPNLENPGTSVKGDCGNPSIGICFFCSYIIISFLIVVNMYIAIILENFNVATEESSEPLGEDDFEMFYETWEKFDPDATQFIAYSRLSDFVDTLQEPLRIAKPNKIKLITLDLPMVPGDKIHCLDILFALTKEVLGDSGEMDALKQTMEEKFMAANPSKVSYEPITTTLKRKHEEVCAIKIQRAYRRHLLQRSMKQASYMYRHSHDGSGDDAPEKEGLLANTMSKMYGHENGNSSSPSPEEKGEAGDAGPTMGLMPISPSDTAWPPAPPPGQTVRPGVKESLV
In short: (§2)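 Whole-cell manual patch clamp on non-cardiac NaV1.x channels, run at room temperature. Series resistance was compensated 90% so the command potential was reached within microseconds.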

[3] = molecular target: T2, Sodium channel protein type 8 subunit alpha (Homo sapiens, UniProt Q9UQD0); test: Inhibition of NaV1.6 (unknown origin) at 25 Hz frequency by whole cell manual patch clamp technique; in short: as §2
[4] = species on record: Oryctolagus cuniculus; test: as §1, with “in” for “in New Zealand”, “by measuring maximum efficacy incubated” for “intravenously administered”, “analysis relative to ranolazine” for “analysis”; type: functional; details: 0.5 h
[5] = Inhibition of late sodium current channel (unknown origin) at 25 Hz frequency by whole cell patch clamp technique; details: Homo sapiens
[6] = Solubility of compound in water; type: physicochemical
[7] = molecular target: NaV1.1 (Homo sapiens, UniProt P35498); test: Inhibition of NaV1.1 (unknown origin) expressed in cells assessed as inhibition of peak INa current at 10 uM at 25 Hz frequency by whole-cell patch clamp method relative to control; type: cell-based; details: cells expressing NaV1.1; in short: as §2
[8] = Metabolic stability in human microsomes assessed as half life; type: ADME, Microsome
[9] = Metabolic stability in rat microsomes assessed as half life; type: ADME, Microsome
[10] = Metabolic stability in dog microsomes assessed as half life; type: ADME, Canis lupus familiaris, Microsome
[11] = species on record: Oryctolagus cuniculus; test: Cardioprotective activity in New Zealand White rabbit heart assessed as reversal of ATX-II induced late sodium current prolongation in change in duration of monophasic action potential at 90 percent repolarization at 1 uM by electrocardiographic analysis relative to control; type: functional
[12] = molecular target: NaV1.5 (Homo sapiens, UniProt Q14524); test: Inhibition of human NaV1.5 expressed in HEK293 cells assessed as inhibition of peak sodium current measured at frequency 3 Hz at -20 mV resting membrane potential at 3 uM by electrophysiology assay relative to control; type: cell-based; details: HEK293 cells expressing human NaV1.5
[13] = species on record: Homo sapiens; test: Inhibition of L-type calcium channel (unknown origin)
[14] = species on record: Oryctolagus cuniculus; test: Cardioprotective activity in New Zealand White rabbit heart assessed as reversal of ATX-II induced late sodium current prolongation in change in duration of monophasic action potential at 90 percent repolarization by electrocardiographic analysis relative to control; type: functional, tissue-based
[15] = species on record: Oryctolagus cuniculus; test: Cardioprotective activity in New Zealand rabbit heart assessed as reversal of ATX-II induced late sodium current increase in QT interval by electrocardiographic analysis; type: functional
[16] = species on record: Oryctolagus cuniculus; test: as §1, with “at 500 nM” for “intravenously administered with compound”; type: functional; details: 1 h, time 60 min
[17] = tested on: Oryctolagus cuniculus; test: Cardioprotective activity in rabbit model of left circumflex artery ligation-induced ischemia assessed as inhibition of VT-VF at 0.125 to 1.5 mg/kg by electrocardiographic analysis; type: functional, organism-based; details: dose 0.125-1.5 mg/kg
[18] = species on record: Oryctolagus cuniculus; test: Cardioprotective activity in rabbit model of left circumflex artery ligation-induced ischemia assessed as inhibition of VT-VF at 2.5 uM; type: functional, organism-based
[19] = species on record: Oryctolagus cuniculus; test: Cardioprotective activity in rabbit model of left circumflex artery ligation-induced ischemia assessed as inhibition of VT-VF by electrocardiographic analysis; type: functional, organism-based
[20] = species on record: Oryctolagus cuniculus; test: Cardioprotective activity in rabbit assessed as decrease in chemically-induced Torsades des Pointes at 2.5 uM by electrocardiographic analysis; type: functional; set-up: scale not given: the % may be the effect or the level left
[21] = molecular target: T3, Sodium channel protein type 1 subunit alpha (Homo sapiens, UniProt P35498); test: Inhibition of NaV1.1 (unknown origin) at 10 Hz frequency by whole cell manual patch clamp technique; in short: as §2
[22] = molecular target: T4, Sodium channel protein type 3 subunit alpha (Homo sapiens, UniProt Q9NY46); test: Inhibition of NaV1.3 (unknown origin) at 10 Hz frequency by whole cell manual patch clamp technique; in short: as §2
T4 sequence (Q9NY46 whole entry): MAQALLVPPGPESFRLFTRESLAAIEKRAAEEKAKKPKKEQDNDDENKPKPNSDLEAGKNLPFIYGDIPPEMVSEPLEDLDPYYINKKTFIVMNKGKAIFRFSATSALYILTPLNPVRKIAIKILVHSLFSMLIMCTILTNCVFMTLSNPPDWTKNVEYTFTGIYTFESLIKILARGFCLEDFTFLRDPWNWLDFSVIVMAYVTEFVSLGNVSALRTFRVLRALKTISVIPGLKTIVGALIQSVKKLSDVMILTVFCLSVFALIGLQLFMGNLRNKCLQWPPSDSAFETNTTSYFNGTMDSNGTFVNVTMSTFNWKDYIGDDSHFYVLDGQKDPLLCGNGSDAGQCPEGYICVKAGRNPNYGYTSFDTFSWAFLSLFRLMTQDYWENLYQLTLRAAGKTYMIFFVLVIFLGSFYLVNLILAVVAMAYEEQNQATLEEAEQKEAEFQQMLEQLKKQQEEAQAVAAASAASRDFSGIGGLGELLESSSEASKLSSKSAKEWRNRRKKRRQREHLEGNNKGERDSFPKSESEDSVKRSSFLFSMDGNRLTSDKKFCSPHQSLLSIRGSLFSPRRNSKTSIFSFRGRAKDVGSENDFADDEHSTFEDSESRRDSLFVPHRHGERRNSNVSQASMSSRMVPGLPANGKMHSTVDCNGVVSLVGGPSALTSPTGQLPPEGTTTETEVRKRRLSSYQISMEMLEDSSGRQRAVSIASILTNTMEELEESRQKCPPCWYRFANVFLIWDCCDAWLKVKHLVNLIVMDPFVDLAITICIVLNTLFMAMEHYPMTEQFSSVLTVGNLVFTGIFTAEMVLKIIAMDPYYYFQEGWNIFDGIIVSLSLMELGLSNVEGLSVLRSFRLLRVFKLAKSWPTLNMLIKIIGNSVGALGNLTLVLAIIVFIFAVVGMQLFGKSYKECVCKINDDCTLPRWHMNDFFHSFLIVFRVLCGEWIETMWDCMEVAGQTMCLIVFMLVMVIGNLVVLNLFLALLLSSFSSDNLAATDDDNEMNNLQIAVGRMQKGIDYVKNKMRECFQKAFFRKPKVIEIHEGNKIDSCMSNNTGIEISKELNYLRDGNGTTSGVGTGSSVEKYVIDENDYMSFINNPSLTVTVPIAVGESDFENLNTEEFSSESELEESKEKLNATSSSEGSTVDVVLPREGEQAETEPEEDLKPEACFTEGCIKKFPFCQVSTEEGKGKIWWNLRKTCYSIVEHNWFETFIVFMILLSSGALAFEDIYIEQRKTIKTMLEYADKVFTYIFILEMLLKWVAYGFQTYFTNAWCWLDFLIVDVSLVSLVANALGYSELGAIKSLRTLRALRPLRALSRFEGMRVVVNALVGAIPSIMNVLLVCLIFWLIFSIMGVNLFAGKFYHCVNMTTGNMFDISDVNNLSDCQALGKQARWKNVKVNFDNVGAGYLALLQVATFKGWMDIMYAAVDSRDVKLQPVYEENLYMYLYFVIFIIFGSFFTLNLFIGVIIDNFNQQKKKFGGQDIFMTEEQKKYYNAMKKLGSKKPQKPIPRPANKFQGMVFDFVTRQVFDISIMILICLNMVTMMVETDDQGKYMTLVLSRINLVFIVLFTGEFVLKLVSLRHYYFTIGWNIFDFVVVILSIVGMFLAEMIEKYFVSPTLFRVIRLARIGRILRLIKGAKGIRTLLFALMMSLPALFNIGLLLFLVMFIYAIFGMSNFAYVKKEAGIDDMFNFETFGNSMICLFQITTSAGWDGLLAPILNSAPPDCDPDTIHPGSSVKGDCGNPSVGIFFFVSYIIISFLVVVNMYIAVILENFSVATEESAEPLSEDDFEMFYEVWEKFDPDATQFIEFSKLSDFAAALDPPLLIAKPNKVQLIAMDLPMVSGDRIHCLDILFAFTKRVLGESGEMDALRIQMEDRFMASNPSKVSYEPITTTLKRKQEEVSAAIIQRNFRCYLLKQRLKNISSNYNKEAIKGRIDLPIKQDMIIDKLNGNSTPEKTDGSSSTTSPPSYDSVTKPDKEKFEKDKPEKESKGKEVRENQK

[23] = molecular target: T1, Sodium channel protein type 4 subunit alpha; test: Inhibition of NaV1.4 (unknown origin) at 10 Hz frequency by whole cell manual patch clamp technique; in short: as §2
[24] = molecular target: T2, Sodium channel protein type 8 subunit alpha; test: Inhibition of NaV1.6 (unknown origin) at 10 Hz frequency by whole cell manual patch clamp technique; in short: as §2
[25] = molecular target: Sodium channel protein type 10 subunit alpha (Homo sapiens, UniProt Q9Y5Y9); test: Inhibition of NaV1.8 (unknown origin) at 10 Hz frequency by whole cell manual patch clamp technique; in short: as §2
[26] = molecular target: T4, Sodium channel protein type 3 subunit alpha; test: Inhibition of NaV1.3 (unknown origin) at 25 Hz frequency by whole cell manual patch clamp technique; in short: as §2
[27] = molecular target: T3, Sodium channel protein type 1 subunit alpha; test: Inhibition of peak NaV1.1 (unknown origin) at 10 uM at 10 Hz frequency by manual patch clamp technique
In short: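 Whole-cell manual patch clamp at room temperature, with series resistance compensated 90%.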

[28] = Inhibition of peak sodium current (unknown origin) by manual patch clamp method; set-up: species or system Homo sapiens
[29] = Inhibition of ATX-II induced late sodium current (unknown origin) by manual patch clamp method; set-up: species or system Homo sapiens
[30] = Intrinsic clearance in Sprague-dawley rat hepatocytes; type: ADME, cell-based, Hepatocyte; details: read-out: CLH (converted)
[31] = Intrinsic clearance in Beagle dog hepatocytes; type: ADME, cell-based, Canis lupus familiaris, Hepatocyte; details: read-out: CLH (converted)
[32] = Intrinsic clearance in cynomolgus monkey hepatocytes; type: ADME, cell-based, Macaca fascicularis, Hepatocyte; details: read-out: CLH (converted)
[33] = Intrinsic clearance in human hepatocytes; type: ADME, cell-based, Hepatocyte; details: read-out: CLH
In short: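 Clearance measured in pooled human hepatocytes with tritium-labelled compound.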

[34] = Clearance in iv dosed Sprague-Dawley rat; type: ADME, organism-based; details: in vivo
[35] = Clearance in iv dosed Beagle dog; type: ADME, organism-based, Canis lupus familiaris; details: in vivo
[36] = Clearance in iv dosed cynomolgus monkey; type: ADME, organism-based, Macaca fascicularis; details: in vivo
[37] = Volume of distribution at steady state in iv dosed Sprague-Dawley rat; type: ADME, organism-based; details: in vivo, read-out: Vdss
[38] = Volume of distribution at steady state in iv dosed Beagle dog; type: ADME, organism-based, Canis lupus familiaris; details: in vivo, read-out: Vdss
[39] = Volume of distribution at steady state in iv dosed cynomolgus monkey; type: ADME, organism-based, Macaca fascicularis; details: in vivo, read-out: Vdss
[40] = Half-life in iv dosed Sprague-Dawley rat; type: ADME, organism-based; details: in vivo
[41] = Half-life in iv dosed Beagle dog; type: ADME, organism-based, Canis lupus familiaris; details: in vivo
[42] = Half-life in iv dosed cynomolgus monkey; type: ADME, organism-based, Macaca fascicularis; details: in vivo
[43] = Oral bioavailability in Sprague-Dawley rat; type: ADME, organism-based; details: in vivo
[44] = Oral bioavailability in Beagle dog; type: ADME, organism-based, Canis lupus familiaris; details: in vivo
[45] = Oral bioavailability in cynomolgus monkey; type: ADME, organism-based, Macaca fascicularis; details: in vivo
[46] = Permeability of compound across apical to basolateral side in human Caco-2 cells; type: ADME, cell-based; details: read-out: permeability
[47] = species on record: Oryctolagus cuniculus; test: as §1, with “at 0.25 uM” for “intravenously administered with compound”; type: functional; set-up: scale not given: the % may be the effect or the level left; details: time 60 min, 1 h
[48] = species on record: Oryctolagus cuniculus; test: as §1, with “at 0.5 uM” for “intravenously administered with compound”; type: functional; set-up: scale not given: the % may be the effect or the level left; details: time 60 min, 1 h
[49] = Toxicity in New Zealand rabbit model of LAD coronary artery occlusion-induced ischemia-reperfusion injury assessed as effect on blood pressure at 0.25 to 0.5 uM; set-up: species or system Oryctolagus cuniculus; details: in vivo, dose 0.25-0.5 µM
[50] = Toxicity in New Zealand rabbit model of LAD coronary artery occlusion-induced ischemia-reperfusion injury assessed as effect on heart rate at 0.25 to 0.5 uM; set-up: species or system Oryctolagus cuniculus; details: in vivo, dose 0.25-0.5 µM
[51] = Toxicity in New Zealand rabbit model of LAD coronary artery occlusion-induced ischemia-reperfusion injury assessed as effect on ECG interval at 0.25 to 0.5 uM; set-up: species or system Oryctolagus cuniculus; details: in vivo, dose 0.25-0.5 µM
[52] = Permeability of compound across basolateral to apical side in human Caco-2 cells; type: ADME, cell-based; details: read-out: permeability
[53] = Toxicity in rat assessed as adverse event at > 10 uM; details: in vivo
In short: (§3)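 Single ascending dose studies, with CNS-related adverse events monitored.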

[54] = Toxicity in dog assessed as adverse event at > 10 uM; set-up: species or system Canis lupus familiaris; details: in vivo; in short: as §3

IC50 [2]: 3.3 µM
IC50 [3]: 4 µM
IC50 [5]: 0.88 µM
solubility [6]: 24 µM (≈ 9.97 µg/mL)
inhibition at 10 µM [7]: 53%
half-life [8]: 6.58 h
half-life [9]: 3.33 h
half-life [10]: 5.9 h
inhibition [13]: inactive
IC50 [14]: 0.7 µM
EC50 [19]: 1.7 µM
IC50 [21]: 96 µM
IC50 [22]: 16 µM
IC50 [23]: 13 µM
IC50 [24]: 28 µM
IC50 [25]: 18.8 µM
IC50 [26]: 3.5 µM
inhibition (INH) [27]: Not Active
IC50 [28]: 51 µM
IC50 [29]: 0.62 µM
CLint scaled [30]: 2.67 mL/min/kg
CLint scaled [31]: 1 mL/min/kg
CLint scaled [32]: 6 mL/min/kg
CLint scaled [33]: < 0.25 mL/min/kg
clearance [34]: 2.33 mL/min/kg
clearance [35]: 0.7 mL/min/kg
clearance [36]: 1.83 mL/min/kg
Vd [37]: 2.5 L/kg
Vd [38]: 1.6 L/kg
Vd [39]: 1.5 L/kg
half-life [40]: 13 h
half-life [41]: 27.9 h
half-life [42]: 5 h
bioavailability [43]: 91%
bioavailability [44]: 100%
bioavailability [45]: 39%
Papp A→B [46]: 34.6 ×10⁻⁶ cm/s
Papp B→A [52]: 29 ×10⁻⁶ cm/s
Compound: O=C1c2cc(-c3ccc(OC(F)(F)F)cc3)ccc2OCCN1Cc1ncccn1 [ELECLAZINE]
EC50 [1]: 0.19 µM
Activity ([1]; time 60.0 min): Dose-dependent effect
Emax [4]: 93%
Activity [11]: 62%
inhibition at 3 µM [12]: 24%
Activity [15]: Active
inhibition in vivo at 0.5 µM [16]: 93%
Activity [17]: Active
Activity [18]: Active
Activity [20]: 100%
Activity [47]: 55%
Activity [48]: 93%
Activity [49]: Non-Toxic
Activity [50]: Non-Toxic
Activity [51]: Non-Toxic
Activity [53]: Toxic
Activity [54]: Toxic
